Measured values reported in article PMC8817670 (Journal of medicinal chemistry, 2021).
Read-outs that look alike come from different tables or passages of the source.

Assays:
TSPO in rat kidney [1] = target: T1, TSPO in rat kidney (Rattus norvegicus, UniProt P16257); experiment: [3H]PK11195 displacement binding, rat kidney membranes; conditions: for lipE rat kidney: lipE = pKi – logD
[2] = target: TSPO in human U87MG cells (Homo sapiens, UniProt P30536); experiment: [3H]PK11195 displacement binding, human U87MG cell membranes; conditions: for lipE human U87MG: lipE = pKi – logD
[3] = target: T2, human cerebellum TSPO, HAB genotype (Homo sapiens, UniProt P30536); experiment: [3H]PK11195 binding assay, human cerebellum homogenates, HAB genotype; conditions: for lipE HAB: lipE = pKi – logD
[4] = target: T3, human cerebellum TSPO, LAB genotype (Homo sapiens, UniProt P30536); experiment: [3H]PK11195 binding assay, human cerebellum homogenates, LAB genotype
[5] = test system: human cerebellum TSPO, LAB genotype; experiment: as above; conditions: human cerebellum genotype sensitivity in vitro
Measurement of logD = type: physicochemical; conditions: for logD7.4: n-octanol / sodium phosphate buffer pH 7.4, RT, n = 6; for logD: n-octanol/sodium phosphate buffer, pH 7.4
Method in brief: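 Shake-flask partition of each radiolabelled test compound between 1-octanol and sodium phosphate buffer (pH 7.4) at room temperature; logD taken from the distribution coefficient of radioactivity between the two phases.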

TSPO in rat kidney [6] = target: T1, TSPO in rat kidney; conditions: cited from earlier work
[7] = target: T2, human cerebellum TSPO, HAB genotype; conditions: cited from earlier work
[8] = target: T3, human cerebellum TSPO, LAB genotype; conditions: read-out: LAB Ki; cited from earlier work
[9] = test system: human cerebellum TSPO, LAB genotype; conditions: cited from earlier work
[10] = cited from earlier work
TSPO in the mouse brain = TSPO in the mouse brain (Mus musculus, UniProt P50637); experiment: PET imaging of radioligands in mouse brain, baseline and PK11195 preblock; type: in vivo
[11] = read-out: rat kidney Ki, [3H]PK11195 1 nM, 90 min at 0 °C, n = 3
[12] = read-out: human U87MG Ki, [3H]PK11195 1 nM, 90 min at 0 °C, n = 3
[13] = read-out: HAB Ki, human cerebellum, three HAB subjects, 1 h at 37 °C
[14] = read-out: LAB Ki, human cerebellum, three LAB subjects, 1 h at 37 °C
[15] = lipE = pKi – logD, data from ref 27

T2 sequence (P30536 whole entry): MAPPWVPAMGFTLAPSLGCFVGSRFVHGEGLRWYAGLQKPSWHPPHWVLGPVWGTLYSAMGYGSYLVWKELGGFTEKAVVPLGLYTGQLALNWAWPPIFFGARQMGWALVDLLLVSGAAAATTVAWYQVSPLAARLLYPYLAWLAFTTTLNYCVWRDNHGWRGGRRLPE
Sequence of TSPO in human U87MG cells (P30536 whole entry): as above
T3 sequence (P30536 2-169): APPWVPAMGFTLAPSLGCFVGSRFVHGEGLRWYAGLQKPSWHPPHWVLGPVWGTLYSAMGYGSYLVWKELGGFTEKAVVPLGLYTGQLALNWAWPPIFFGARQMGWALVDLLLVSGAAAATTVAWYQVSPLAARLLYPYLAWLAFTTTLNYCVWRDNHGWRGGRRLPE

SMILES	lipE rat kidney (TSPO in rat kidney [1])	Ki (TSPO in rat kidney [1]; [11])	lipE human U87MG [2]	Ki [2, 12]	lipE HAB [3]	Ki [3, 13]	Ki [4, 14]	LAB to HAB Ki ratio [5]	logD7.4 (Measurement of logD)	Ki (TSPO in rat kidney [1])	Ki [2]	Ki [3]	Ki [4]	logD (Measurement of logD)	further results
CC[C@@H](C)N(C)C(=O)c1nc(-c2ccccc2F)c2ccccc2n1 [3a, (R)-(N-sec-Butyl)-4-(2-fluorophenyl)-N-methylquinazoline-2-carboxamide]	5.34	4.19 ± 0.35 nM	5.21	5.64 ± 0.66 nM	5.01	9 ± 9.5 nM	25 ± 11.6 nM	2.78	3.04 ± 0.03	–	–	–	–	–	–
CC[C@@H](C)N(C)C(=O)c1nc(-c2cccc(F)c2)c2ccccc2n1 [3b, (R)-(N-sec-Butyl)-4-(3-fluorophenyl)-N-methylquinazoline-2-carboxamide]	5.20	5.17 ± 0.63 nM	5.20	5.09 ± 0.65 nM	4.95	9.1 ± 8.1 nM	24.9 ± 12.7 nM	2.74	3.09 ± 0.01	–	–	–	–	–	–
CC[C@@H](C)N(C)C(=O)c1nc(-c2ccc(F)cc2)c2ccccc2n1 [3c, (R)-(N-sec-Butyl)-4-(4-fluorophenyl)-N-methylquinazoline-2-carboxamide]	5.12	7.41 ± 0.82 nM	5.14	7.03 ± 0.66 nM	4.81	15.3 ± 10.3 nM	44.5 ± 34.4 nM	2.91	3.01 ± 0.02	–	–	–	–	–	–
CC[C@@H](C)N(C)C(=O)c1nc(-c2ccccc2Cl)c2ccccc2n1 [ER176, (R)-N-(sec-butyl)-4-(2-chlorophenyl)-N-methylquina-zoline-2-carboxamide]	–	–	–	–	–	–	–	–	–	–	–	–	–	–	lipE rat kidney (TSPO in rat kidney [6]; [15]): 4.96; Ki (TSPO in rat kidney [6]; read-out: rat kidney Ki): 3.1 ± 0.3 nM; lipE HAB [7, 15]: 5.28; Ki ([7]; read-out: HAB Ki): 1.48 nM; Ki [8]: 1.89 nM; LAB to HAB Ki ratio [9]: 1.28; logD7.4 [10]: 3.55 ± 0.02
CC[C@@H](C)N([11CH3])C(=O)c1nc(-c2ccccc2Cl)c2ccccc2n1 [[^11C]ER176]	–	–	–	–	–	–	–	–	–	–	–	–	–	–	blocking effect of PK11195 on brain uptake (TSPO in the mouse brain; PK11195 5 mg/kg i.v. preblock, baseline vs preblock, 80–100 min): 72%; peak radioactivity uptake in the brain (TSPO in the mouse brain; mouse whole brain, baseline, i.v. injection): around 1.0 SUV; estimated brain TSPO occupancy at baseline (TSPO in the mouse brain; occupancy by carrier, estimated from brain concentration and molar activity): 2.6%

Second part, led by results:

lipE rat kidney (TSPO in rat kidney [1])	Ki (TSPO in rat kidney [1]; [11])	lipE human U87MG [2]	Ki [2, 12]	lipE HAB [3]	Ki [3, 13]	Ki [4, 14]	LAB to HAB Ki ratio [5]	logD7.4 (Measurement of logD)	Ki (TSPO in rat kidney [1])	Ki [2]	Ki [3]	Ki [4]	logD (Measurement of logD)	SMILES	further results
5.18	–	5.25	–	–	–	–	5.46	–	3.74 ± 0.1 nM	3.18 ± 0.17 nM	6.8 ± 8.1 nM	37.1 ± 30.2 nM	3.25 ± 0.03	CC[C@@H](C)N(C)C(=O)c1nc(-c2ccccc2C(F)(F)F)c2ccccc2n1 [3d, (R)-N-(sec-Butyl)-N-methyl-4-(2-(trifluoromethyl)phenyl)-quinazoline-2-carboxamide]	–
5.14	–	5.21	–	4.02	–	–	1.98	–	1.44 ± 0.21 nM	1.19 ± 0.17 nM	18.6 ± 15.7 nM	36.9 ± 38.5 nM	3.71 ± 0.03	CC[C@@H](C)N(C)C(=O)c1nc(-c2cccc(C(F)(F)F)c2)c2ccccc2n1 [3e, (R)-N-(sec-Butyl)-N-methyl-4-(3-(trifluoromethyl)phenyl)-quinazoline-2-carboxamide]	–
4.43	–	4.69	–	4.37	–	–	0.8	–	4.39 ± 0.14 nM	2.42 ± 0.66 nM	5 ± 3.9 nM	4 ± 5 nM	3.93 ± 0.01	CC[C@@H](C)N(C)C(=O)c1nc(-c2ccc(C(F)(F)F)cc2)c2ccccc2n1 [3f, (R)-N-(sec-Butyl)-N-methyl-4-(4-(trifluoromethyl)phenyl)-quinazoline-2-carboxamide]	–
–	–	–	–	–	–	–	–	3.97 ± 0.02	–	–	–	–	–	CCC(C)N(C)C(=O)c1cc2ccccc2c(-c2ccccc2Cl)n1 (stereo not shown) [PK11195, reference compound]	–
